Measured values reported in ChEMBL document CHEMBL4017517, “Small Molecule Inhibitors Simultaneously Targeting Cancer Metabolism and Epigenetics: Discovery of Novel Nicotinamide Phosphoribosyltransferase (NAMPT) and Histone Deacetylase (HDAC) Dual Inhibitors” (J Med Chem, 2017).
Activity calls are given as the source filed them. The calls are words filed in the database; no cut-off is given here.

Key:
Homo sapiens [1] = species: Homo sapiens; test: Inhibition of HDAC in human HCT116 cells assessed as increase in acetylated histone H3 level after 24 hrs by Western blot analysis; format: cell-based
Procedure, shortened: (§1)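 HCT116 cells treated at 1 and 5 μM for 24 h; DMSO-volume control. PBS-washed, RIPA-lysed on ice 30 min, centrifuged 12000 × g 15 min at 4 °C. 30 μg protein separated by SDS-PAGE, blotted to PVDF, blocked 5% BSA 2 h. Incubated with acetyl-histone H3 or H4 primary antibody overnight at 4 °C, then secondary antibody; infrared imaging.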

HCT-116 [2] = test: Cell cycle arrest in human HCT116 cells assessed as accumulation at G2 phase at 5 uM after 48 hrs by propidium iodide staining based flow cytometry (reference value: 5%); format: functional
MDA-MB-231 = test: cells; format: functional, cell-based; conditions: Homo sapiens, MDA-MB-231, 72 h
[3] = Cmax in Sprague-Dawley rat at 2 mg/kg, ip; format: ADME, organism-based; design: dose 2 mg/kg, route intraperitoneal; conditions: in vivo
Procedure, shortened: (§2)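 Sprague-Dawley rats given a single ip dose of 2 mg/kg. Plasma concentration–time profile used to derive terminal half-life, Cmax, plasma clearance and Vss.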

HCT-116 [4] = test: Induction of autophagy in human HCT116 cells assessed as increase in LC3-2 level at 5 uM after 48 to 72 hrs by Western blot analysis; format: functional, cell-based
Procedure, shortened: (§3)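 HCT116 cells exposed to 5 μM for 24, 48 and 72 h; DMSO control. Lysed in RIPA on ice, cleared 12000 × g. 30 μg protein per lane on SDS-PAGE, transferred to PVDF, blocked in 5% BSA. Probed overnight at 4 °C for LC3-II and P-62, then secondary antibody 1.5 h. Infrared imaging detection with quantification.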

HCT-116 [5] = test: Induction of apoptosis in human HCT116 cells assessed as necrotic cells at 5 uM after 72 hrs by Annexin V-FITC/propidium iodide staining-based flow cytometric analysis (reference value: 1.25%); format: functional
Procedure, shortened: (§4)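 HCT116 cells seeded at 5×10^5 cells/mL in six-well plates, treated at 5 μM for 72 h alongside vehicle. Cells trypsinized, washed twice in cold PBS, and resuspended in 1× binding buffer. Stained with annexin V-FITC 15 min at room temperature, then PI 15 min in dark, then flow cytometry.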

Histone deacetylase 8 = biological target: T1, Histone deacetylase 8 (Homo sapiens, UniProt Q9BY41); test: Inhibition of GST tagged full length human recombinant HDAC8 (H90 to 30H) expressed in Baculovirus infected Sf9 insect cells using Ac-Leu-Gly-Lys(Tfa)-AMC as substrate preincubated for 5 mins followed by substrate addition measured after 30 mins by fluorescence assay
T1 sequence (Q9BY41 whole entry): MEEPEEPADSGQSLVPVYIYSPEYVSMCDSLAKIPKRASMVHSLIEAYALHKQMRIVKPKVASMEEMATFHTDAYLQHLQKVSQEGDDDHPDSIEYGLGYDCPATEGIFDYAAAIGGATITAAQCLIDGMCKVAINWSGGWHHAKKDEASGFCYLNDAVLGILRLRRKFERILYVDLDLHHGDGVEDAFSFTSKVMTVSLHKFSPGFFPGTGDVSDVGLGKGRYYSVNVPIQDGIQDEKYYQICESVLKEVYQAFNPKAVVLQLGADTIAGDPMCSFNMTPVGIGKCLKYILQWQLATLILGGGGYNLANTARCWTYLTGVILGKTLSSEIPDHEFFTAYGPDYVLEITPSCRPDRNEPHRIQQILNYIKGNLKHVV

HCT-116 [6] = test: Induction of apoptosis in human HCT116 cells assessed as late apoptotic cells at 5 uM after 72 hrs in presence of autophagy inhibitor wortmannin by Annexin V-FITC/propidium iodide staining-based flow cytometric analysis (reference value: 3.33%); format: functional
HCT-116 [7] = test: cells; format: functional, cell-based; conditions: Homo sapiens, HCT-116, 72 h
HCT-116 [8] = test: Induction of apoptosis in human HCT116 cells assessed as late apoptotic cells at 5 uM after 72 hrs by Annexin V-FITC/propidium iodide staining-based flow cytometric analysis (reference value: 3.33%); format: functional; procedure, shortened: as §4
Histone deacetylase 2 = Histone deacetylase 2 (Homo sapiens, UniProt Q92769)
HCT-116 [9] = test: Induction of apoptosis in human HCT116 cells assessed as necrotic cells at 5 uM after 72 hrs in presence of autophagy inhibitor wortmannin by Annexin V-FITC/propidium iodide staining-based flow cytometric analysis (reference value: 1.25%); format: functional
HCT-116 [10] = test: Induction of autophagy in human HCT116 cells assessed as decrease in P-62 level at 5 uM after 24 to 72 hrs by Western blot analysis; format: functional, cell-based; procedure, shortened: as §3
HepG2 = test: cells; format: functional, cell-based; conditions: Homo sapiens, HepG2, 72 h
HCT-116 [11] = test: Induction of autophagy in human HCT116 cells assessed as increase in LC3-2 level at 5 uM after 24 hrs by Western blot analysis; format: functional, cell-based; procedure, shortened: as §3
Histone deacetylase 4 = Histone deacetylase 4 (Homo sapiens, UniProt P56524); test: Inhibition of GST tagged human recombinant HDAC4 (H86 to 31G) expressed in Baculovirus infected Sf9 insect cells using Ac-Leu-Gly-Lys(Tfa)-AMC as substrate preincubated for 5 mins followed by substrate addition measured after 30 mins by fluorescence assay
Histone deacetylase 4, sequence (P56524 whole entry): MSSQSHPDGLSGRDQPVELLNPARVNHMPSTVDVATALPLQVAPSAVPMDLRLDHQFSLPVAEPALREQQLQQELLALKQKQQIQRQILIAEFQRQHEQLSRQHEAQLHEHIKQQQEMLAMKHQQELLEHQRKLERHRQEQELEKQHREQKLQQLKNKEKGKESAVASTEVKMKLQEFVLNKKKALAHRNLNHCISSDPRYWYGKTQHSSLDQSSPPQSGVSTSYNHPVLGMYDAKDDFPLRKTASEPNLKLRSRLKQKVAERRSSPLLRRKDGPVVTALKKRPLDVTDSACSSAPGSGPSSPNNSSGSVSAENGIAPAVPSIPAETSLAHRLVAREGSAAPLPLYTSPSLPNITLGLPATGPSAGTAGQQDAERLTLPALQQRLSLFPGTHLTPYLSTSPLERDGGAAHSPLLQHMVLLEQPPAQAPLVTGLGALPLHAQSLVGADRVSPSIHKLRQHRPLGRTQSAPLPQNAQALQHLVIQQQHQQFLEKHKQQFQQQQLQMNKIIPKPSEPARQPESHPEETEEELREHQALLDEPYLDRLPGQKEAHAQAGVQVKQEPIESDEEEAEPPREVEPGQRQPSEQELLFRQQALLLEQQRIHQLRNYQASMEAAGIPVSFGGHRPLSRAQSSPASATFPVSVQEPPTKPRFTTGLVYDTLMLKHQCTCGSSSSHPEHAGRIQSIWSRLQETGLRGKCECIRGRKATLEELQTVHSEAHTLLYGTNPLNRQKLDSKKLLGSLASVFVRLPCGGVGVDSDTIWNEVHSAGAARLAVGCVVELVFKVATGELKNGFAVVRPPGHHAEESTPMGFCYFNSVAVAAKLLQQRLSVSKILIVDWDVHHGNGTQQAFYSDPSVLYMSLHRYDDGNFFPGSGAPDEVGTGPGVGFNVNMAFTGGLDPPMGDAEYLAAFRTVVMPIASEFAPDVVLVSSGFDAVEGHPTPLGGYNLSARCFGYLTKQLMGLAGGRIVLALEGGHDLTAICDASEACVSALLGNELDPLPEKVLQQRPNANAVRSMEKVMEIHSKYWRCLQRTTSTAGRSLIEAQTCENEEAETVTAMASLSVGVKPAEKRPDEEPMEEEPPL

[12] = Terminal half life in Sprague-Dawley rat at 2 mg/kg, ip; format: ADME, organism-based; conditions: in vivo, read-out: beta t1/2 (converted); procedure, shortened: as §2
Histone deacetylase 1 = Histone deacetylase 1 (Homo sapiens, UniProt Q13547); test: Inhibition of human recombinant HDAC1 (1 to 482 residues) expressed in Baculovirus using Ac-Leu-Gly-Lys(Ac)-AMC as substrate preincubated for 5 mins followed by substrate addition measured after 30 mins by fluorescence assay
Histone deacetylase 1, sequence (Q13547 whole entry, the tested form may be a part): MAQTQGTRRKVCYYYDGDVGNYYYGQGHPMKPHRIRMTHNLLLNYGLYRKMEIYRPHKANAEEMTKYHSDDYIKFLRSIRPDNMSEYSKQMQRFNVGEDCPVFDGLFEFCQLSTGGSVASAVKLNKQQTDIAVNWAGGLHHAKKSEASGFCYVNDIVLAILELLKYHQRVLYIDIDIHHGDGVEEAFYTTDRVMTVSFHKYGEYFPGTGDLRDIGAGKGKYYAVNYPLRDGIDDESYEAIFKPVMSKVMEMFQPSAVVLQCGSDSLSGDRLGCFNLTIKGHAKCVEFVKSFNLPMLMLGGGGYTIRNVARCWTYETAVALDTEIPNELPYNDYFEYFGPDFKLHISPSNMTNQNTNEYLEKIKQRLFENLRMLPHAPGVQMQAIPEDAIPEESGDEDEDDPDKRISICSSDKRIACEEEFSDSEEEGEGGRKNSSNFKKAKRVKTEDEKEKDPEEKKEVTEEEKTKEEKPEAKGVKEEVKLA

[13] = biological target: Histone deacetylase 3/NCoR1 (Homo sapiens, UniProt O15379); test: Inhibition of human recombinant HDAC3/GST tagged NCOR1 (397 to 503 residues) expressed in insect cells using Ac-Leu-Gly-Lys(Ac)-AMC as substrate preincubated for 5 mins followed by substrate addition measured after 30 mins by fluorescence assay
Histone deacetylase 3/NCoR1, sequence (O15379 whole entry, the tested form may be a part): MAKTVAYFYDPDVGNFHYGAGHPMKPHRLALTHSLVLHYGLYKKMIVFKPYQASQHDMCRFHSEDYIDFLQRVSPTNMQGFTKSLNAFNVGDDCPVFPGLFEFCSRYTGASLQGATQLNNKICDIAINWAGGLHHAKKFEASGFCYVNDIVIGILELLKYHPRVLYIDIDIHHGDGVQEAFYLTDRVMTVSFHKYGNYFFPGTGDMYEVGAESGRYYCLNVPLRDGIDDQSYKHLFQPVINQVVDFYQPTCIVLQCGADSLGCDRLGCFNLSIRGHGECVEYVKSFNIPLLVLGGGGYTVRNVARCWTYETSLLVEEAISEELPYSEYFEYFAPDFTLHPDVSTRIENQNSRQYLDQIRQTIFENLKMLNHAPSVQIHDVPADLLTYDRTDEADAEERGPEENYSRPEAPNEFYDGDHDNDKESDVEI
Histone deacetylase 3/NCoR1, sequence (O75376 whole entry, further chain, the tested form may be a part): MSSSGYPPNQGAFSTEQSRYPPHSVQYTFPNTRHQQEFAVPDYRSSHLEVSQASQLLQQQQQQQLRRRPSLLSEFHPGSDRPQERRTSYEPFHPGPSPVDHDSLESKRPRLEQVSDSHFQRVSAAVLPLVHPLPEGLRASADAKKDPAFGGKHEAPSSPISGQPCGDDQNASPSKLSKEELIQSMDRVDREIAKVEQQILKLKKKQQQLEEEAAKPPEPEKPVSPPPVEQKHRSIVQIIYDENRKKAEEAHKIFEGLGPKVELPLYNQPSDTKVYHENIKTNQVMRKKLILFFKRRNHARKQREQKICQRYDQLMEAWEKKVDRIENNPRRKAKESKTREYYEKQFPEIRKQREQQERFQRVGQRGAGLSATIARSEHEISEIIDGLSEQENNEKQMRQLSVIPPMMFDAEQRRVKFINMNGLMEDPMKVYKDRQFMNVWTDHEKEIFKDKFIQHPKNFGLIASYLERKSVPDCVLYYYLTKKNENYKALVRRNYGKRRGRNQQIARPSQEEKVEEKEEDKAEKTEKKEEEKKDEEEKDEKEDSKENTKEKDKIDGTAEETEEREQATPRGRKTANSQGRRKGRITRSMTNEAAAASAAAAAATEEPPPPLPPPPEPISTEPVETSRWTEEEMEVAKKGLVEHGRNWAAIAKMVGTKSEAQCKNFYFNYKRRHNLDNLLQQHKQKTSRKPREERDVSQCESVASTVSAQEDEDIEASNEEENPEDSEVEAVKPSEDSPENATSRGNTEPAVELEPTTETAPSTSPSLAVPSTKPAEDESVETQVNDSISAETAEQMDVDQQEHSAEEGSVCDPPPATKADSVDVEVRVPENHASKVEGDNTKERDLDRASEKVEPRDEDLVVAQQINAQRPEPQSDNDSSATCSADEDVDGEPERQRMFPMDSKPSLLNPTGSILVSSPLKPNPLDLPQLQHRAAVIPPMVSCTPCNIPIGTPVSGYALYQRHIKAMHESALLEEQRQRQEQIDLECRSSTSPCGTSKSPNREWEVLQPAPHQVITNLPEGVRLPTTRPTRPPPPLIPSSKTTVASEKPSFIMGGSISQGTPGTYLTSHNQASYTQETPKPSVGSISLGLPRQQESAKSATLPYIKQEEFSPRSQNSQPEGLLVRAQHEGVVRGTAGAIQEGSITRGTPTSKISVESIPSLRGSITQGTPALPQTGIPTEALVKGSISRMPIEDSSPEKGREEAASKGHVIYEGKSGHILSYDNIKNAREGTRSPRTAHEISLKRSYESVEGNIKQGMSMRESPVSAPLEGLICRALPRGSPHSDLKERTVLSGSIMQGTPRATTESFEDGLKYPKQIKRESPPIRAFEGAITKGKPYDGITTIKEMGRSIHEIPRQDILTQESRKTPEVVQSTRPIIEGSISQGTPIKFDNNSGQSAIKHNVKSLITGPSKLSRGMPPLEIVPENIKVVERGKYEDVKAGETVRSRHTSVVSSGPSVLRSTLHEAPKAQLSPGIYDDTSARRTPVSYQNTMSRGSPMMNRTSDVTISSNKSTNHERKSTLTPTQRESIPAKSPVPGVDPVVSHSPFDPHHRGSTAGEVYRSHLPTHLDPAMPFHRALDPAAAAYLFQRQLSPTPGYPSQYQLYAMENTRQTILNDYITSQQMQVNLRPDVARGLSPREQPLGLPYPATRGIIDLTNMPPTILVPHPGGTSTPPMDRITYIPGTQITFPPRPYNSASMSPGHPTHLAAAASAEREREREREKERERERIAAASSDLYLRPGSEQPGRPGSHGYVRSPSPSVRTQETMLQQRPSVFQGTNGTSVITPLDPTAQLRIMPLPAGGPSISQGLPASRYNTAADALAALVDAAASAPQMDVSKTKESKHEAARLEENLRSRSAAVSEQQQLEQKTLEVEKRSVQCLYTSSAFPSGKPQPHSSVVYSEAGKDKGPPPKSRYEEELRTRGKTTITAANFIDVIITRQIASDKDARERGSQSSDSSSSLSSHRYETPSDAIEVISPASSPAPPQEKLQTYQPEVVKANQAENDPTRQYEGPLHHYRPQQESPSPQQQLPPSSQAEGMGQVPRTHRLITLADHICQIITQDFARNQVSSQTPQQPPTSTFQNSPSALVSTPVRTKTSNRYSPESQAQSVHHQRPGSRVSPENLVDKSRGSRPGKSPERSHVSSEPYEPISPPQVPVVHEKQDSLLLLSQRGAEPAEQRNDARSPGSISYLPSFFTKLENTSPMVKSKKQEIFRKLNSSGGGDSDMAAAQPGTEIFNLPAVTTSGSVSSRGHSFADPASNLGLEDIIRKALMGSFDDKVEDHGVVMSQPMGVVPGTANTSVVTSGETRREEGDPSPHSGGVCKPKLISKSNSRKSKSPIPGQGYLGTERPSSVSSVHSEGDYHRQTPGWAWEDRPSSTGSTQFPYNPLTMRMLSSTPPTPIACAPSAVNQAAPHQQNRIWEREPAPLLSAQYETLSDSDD

HCT-116 [14] = test: Cell cycle arrest in human HCT116 cells assessed as accumulation at G2 phase at 1 uM after 48 hrs by propidium iodide staining based flow cytometry (reference value: 5%); format: functional
HCT-116 [15] = test: animal or person; format: functional, Homo sapiens; conditions: Mus musculus, HCT-116, ip, read-out: TGI
Homo sapiens [16] = species: Homo sapiens; test: Inhibition of HDAC in human HCT116 cells assessed as increase in acetylated histone H4 level after 24 hrs by Western blot analysis; format: cell-based; procedure, shortened: as §1
Rattus norvegicus = test: Volume of distribution at steady state in Sprague-Dawley rat at 2 mg/kg, ip; format: ADME, organism-based; conditions: in vivo; procedure, shortened: as §2
[17] = biological target: Nicotinamide phosphoribosyltransferase (Homo sapiens, UniProt P43490); test: Inhibition of human recombinant NAMPT using NAM as substrate preincubated for 5 mins followed by substrate addition measured after 15 mins by fluorescence assay
Nicotinamide phosphoribosyltransferase, sequence (P43490 whole entry): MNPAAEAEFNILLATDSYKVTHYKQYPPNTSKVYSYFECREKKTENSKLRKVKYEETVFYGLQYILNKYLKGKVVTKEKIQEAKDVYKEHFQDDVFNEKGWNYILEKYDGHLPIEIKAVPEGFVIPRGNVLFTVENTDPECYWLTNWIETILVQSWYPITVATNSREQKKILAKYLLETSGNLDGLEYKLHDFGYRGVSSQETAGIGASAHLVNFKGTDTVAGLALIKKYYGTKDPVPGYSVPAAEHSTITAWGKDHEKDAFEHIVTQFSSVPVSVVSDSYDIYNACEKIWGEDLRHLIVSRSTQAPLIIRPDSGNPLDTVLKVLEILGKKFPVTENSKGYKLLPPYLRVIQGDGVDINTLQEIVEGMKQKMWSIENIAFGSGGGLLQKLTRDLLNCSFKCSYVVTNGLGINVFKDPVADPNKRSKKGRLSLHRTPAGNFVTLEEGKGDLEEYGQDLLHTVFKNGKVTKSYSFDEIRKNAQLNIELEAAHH

- IC50 (MDA-MB-231): 10000 nM
- Cmax [3]: 745 ng/mL
- IC50 (Histone deacetylase 8): > 100000 nM
- IC50 (HCT-116 [7]): 2400 nM
- IC50 (Histone deacetylase 2): 75 nM
- IC50 (HepG2): 4500 nM
- IC50 (Histone deacetylase 4): > 100000 nM
- half-life [12]: 1.8 h
- IC50 (Histone deacetylase 1): 55 nM
- IC50 [13]: 1870 nM
- Vdss (Rattus norvegicus): 6.229 L/kg
- IC50 [17]: 31 nM
SMILES: Nc1ccccc1NC(=O)c1ccc(Cn2cc(-c3ccc(C(=O)NCc4cccnc4)cc3)nn2)cc1
- inhibition (Homo sapiens [1]): Active
- Activity (HCT-116 [2]): 39%
- Activity (HCT-116 [4]): inactive
- Activity (HCT-116 [5]): 2.43%
- Activity (HCT-116 [6]): 15.22%
- Activity (HCT-116 [8]): 21.84%
- Activity (HCT-116 [9]): 2.19%
- Activity (HCT-116 [10]): Active
- Activity (HCT-116 [11]): Active
- Activity (HCT-116 [14]): 19%
- inhibition in vivo at 25 mg/kg (HCT-116 [15]): 69%
- inhibition (Homo sapiens [16]): Active
